Test results reported in ChEMBL document CHEMBL4364284, “Design, Synthesis, and Efficacy Testing of Nitroethylene- and 7-Nitrobenzoxadiazol-Based Flavodoxin Inhibitors against Helicobacter pylori Drug-Resistant Clinical Strains and in Helicobacter pylori-Infected Mice” (J Med Chem, 2019).
In brackets after ≈: the same amount, converted by molar mass. Activity calls are given as the source filed them. The rule behind the calls is not given here.

Columns and labels:
[1] = biological target: T1, Flavodoxin (Helicobacter pylori (strain ATCC 700392 / 26695) (Campylobacter pylori)) (UniProt O25776); experiment: Binding affinity to Helicobacter pylori flavodoxin by isothermal titration calorimetric method
T1 sequence (whole entry): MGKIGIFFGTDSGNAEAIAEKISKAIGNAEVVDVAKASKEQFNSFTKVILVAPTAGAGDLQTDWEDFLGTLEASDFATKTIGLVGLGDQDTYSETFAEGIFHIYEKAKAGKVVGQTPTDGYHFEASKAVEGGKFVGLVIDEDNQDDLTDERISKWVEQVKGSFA

[2] = biological target: T1, Flavodoxin (Helicobacter pylori (strain ATCC 700392 / 26695) (Campylobacter pylori)); experiment: Binding affinity to Helicobacter pylori flavodoxin by thermal upshift assay
[3] = biological target: T1, Flavodoxin (Helicobacter pylori (strain ATCC 700392 / 26695) (Campylobacter pylori)); experiment: Inhibition of flavodoxin in Mnz-resistant Helicobacter pylori NCTC 11637 ATCC 43504 assessed as reduction in bacterial growth measured after 48 hrs by resazurin staining-based microdilution method; settings: Helicobacter pylori NCTC 11637 = CCUG 17874 = ATCC 43504
Summary of the method: (§1)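 Broth microdilution in brain heart infusion with 4% FBS. Inoculum diluted to OD600 0.01. Two-fold dilutions from a DMSO stock cover 64–0.031 μg/mL, with DMSO ≤1% v/v. Incubated 48 h at 37 °C under microaerophilic conditions. MIC is the lowest concentration giving complete growth inhibition, read by resazurin colour change and confirmed by spotting on blood agar. Run twice in triplicate.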

Escherichia coli = experiment: Effect on growth of Escherichia coli DH5[alpha] after 48 hrs by resazurin-dye based microdilution assay; assay type: organism-based
[4] = biological target: T1, Flavodoxin (Helicobacter pylori (strain ATCC 700392 / 26695) (Campylobacter pylori)); experiment: Inhibition of flavodoxin in Helicobacter pylori SS1 assessed as reduction in bacterial growth measured after 48 hrs by resazurin staining-based microdilution method; summary of the method: as §1
[5] = Cytotoxicity against human HeLa cells assessed as reduction in cell viability by XTT assay; assay type: cell-based; settings: read-out: MCC50
Summary of the method: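 HeLa cells grown in DMEM with 10% FBS, penicillin and streptomycin at 37 °C, 5% CO2; 30 000 cells/well. XTT viability read at 450 and 650 nm. MCC50 (50% lysis) came from viability-versus-concentration curves. Two experiments, each in triplicate.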

[6] = biological target: T1, Flavodoxin (Helicobacter pylori (strain ATCC 700392 / 26695) (Campylobacter pylori)); experiment: Inhibition of flavodoxin in Helicobacter pylori ATCC 700392 26695 assessed as reduction in bacterial growth measured after 48 hrs by resazurin staining-based microdilution method; settings: Helicobacter pylori 26695; summary of the method: as §1
Staphylococcus aureus = experiment: Effect on growth of Staphylococcus aureus ATCC 1228 after 48 hrs by resazurin-dye based microdilution assay; assay type: organism-based
[7] = biological target: T1, Flavodoxin (Helicobacter pylori (strain ATCC 700392 / 26695) (Campylobacter pylori)); experiment: Inhibition of flavodoxin in metronidazole-resistant Helicobacter pylori isolate 1 assessed as reduction in bacterial growth measured after 48 hrs by resazurin staining-based microdilution method
Summary of the method: (§2)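 Clinical isolates from gastric biopsies of patients who failed ≥2 therapies; resistance classified by EUCAST breakpoints. […] Read by resazurin colour change as the lowest concentration giving complete growth inhibition.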

[8] = biological target: T1, Flavodoxin (Helicobacter pylori (strain ATCC 700392 / 26695) (Campylobacter pylori)); experiment: Inhibition of flavodoxin in metronidazole-resistant Helicobacter pylori isolate 2 assessed as reduction in bacterial growth measured after 48 hrs by resazurin staining-based microdilution method; summary of the method: as §2
[9] = biological target: T1, Flavodoxin (Helicobacter pylori (strain ATCC 700392 / 26695) (Campylobacter pylori)); experiment: Inhibition of flavodoxin in clarithromycin/metronidazole-resistant Helicobacter pylori isolate 6 assessed as reduction in bacterial growth measured after 48 hrs by resazurin staining-based microdilution method
[10] = biological target: T1, Flavodoxin (Helicobacter pylori (strain ATCC 700392 / 26695) (Campylobacter pylori)); experiment: Inhibition of flavodoxin in clarithromycin/metronidazole-resistant Helicobacter pylori isolate 4 assessed as reduction in bacterial growth measured after 48 hrs by resazurin staining-based microdilution method; summary of the method: as §2
[11] = Stability of the compound in DMSO-d6 at pH 1 incubated for 19 hrs under shaking condition by 1H-NMR analysis; assay type: physicochemical; settings: pH 1, 19 h
[12] = Therapeutic index, ratio of MCC50 for human HeLa cells to MIC for inhibition of flavodoxin in Mnz-resistant Helicobacter pylori NCTC 11637 ATCC 43504 assessed as reduction in bacterial growth; assay type: toxicity; settings: read-out: TI
Summary of the method: (§3)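 TI is MCC50/MIC. For MCC50, HeLa cells (30 000/well, DMEM with 10% FBS) were exposed to compound at 25–1000 μM final. Viability by XTT at 450/650 nm; MCC50 is the concentration giving 50% lysis from viability curves. Run twice in triplicate.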

[13] = Therapeutic index, ratio of MCC50 for human HeLa cells to MIC for inhibition of flavodoxin in Helicobacter pylori ATCC 700392 26695 assessed as reduction in bacterial growth; assay type: toxicity; settings: HeLa cells versus Helicobacter pylori ATCC 700392 26695, read-out: TI; summary of the method: as §3
[14] = Therapeutic index, ratio of MCC50 for human HeLa cells to MIC for inhibition of flavodoxin in Helicobacter pylori SS1 assessed as reduction in bacterial growth; assay type: toxicity; settings: HeLa cells versus Helicobacter pylori SS1, read-out: TI; summary of the method: as §3
[15] = Toxicity in NMRI mouse assessed as change in body weight at 10 to 20 mg/100g, po administered daily via gavage for 8 days; assay type: organism-based; settings: in vivo, 192 h
[16] = Toxicity in NMRI mouse infected with Helicobacter pylori SS1 assessed as change in appetite at 10 to 20 mg/100g, po administered daily via gavage for 8 days starting from 1 week post-infection; assay type: organism-based; settings: in vivo
Summary of the method: (§4)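 Female 6-week-old SPF NMRI mice infected orogastrically with Hp SS1 on days 1 and 3. Compound in 5–10% DMSO/olive oil (100 μL) given by daily oral gavage for 8 days from day 8. Body weight and appetite were monitored during treatment; infected controls received vehicle alone.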

[17] = Toxicity in NMRI mouse infected with Helicobacter pylori SS1 assessed as change in body weight at 10 to 20 mg/100g, po administered daily via gavage for 8 days starting from 1 week post-infection; assay type: organism-based; settings: in vivo; summary of the method: as §4
[18] = Therapeutic index, ratio of MCC50 for human HeLa cells to MIC for inhibition of flavodoxin in clarithromycin/metronidazole-resistant Helicobacter pylori isolate 4 assessed as reduction in bacterial growth; assay type: toxicity; settings: read-out: TI; summary of the method: as §3
[19] = Therapeutic index, ratio of MCC50 for human HeLa cells to MIC for inhibition of flavodoxin in metronidazole-resistant Helicobacter pylori isolate 2 assessed as reduction in bacterial growth; assay type: toxicity; settings: read-out: TI; summary of the method: as §3
[20] = Therapeutic index, ratio of MCC50 for human HeLa cells to MIC for inhibition of flavodoxin in clarithromycin/metronidazole-resistant Helicobacter pylori isolate 6 assessed as reduction in bacterial growth; assay type: toxicity; settings: read-out: TI; summary of the method: as §3
[21] = Therapeutic index, ratio of MCC50 for human HeLa cells to MIC for inhibition of flavodoxin in rifampicin-resistant Helicobacter pylori isolate 5 assessed as reduction in bacterial growth; assay type: toxicity; settings: read-out: TI; summary of the method: as §3
[22] = Therapeutic index, ratio of MCC50 for human HeLa cells to MIC for inhibition of flavodoxin in metronidazole-resistant Helicobacter pylori isolate 1 assessed as reduction in bacterial growth; assay type: toxicity; settings: read-out: TI; summary of the method: as §3
[23] = Therapeutic index, ratio of MCC50 for human HeLa cells to MIC for inhibition of flavodoxin in metronidazole-resistant Helicobacter pylori isolate 3 assessed as reduction in bacterial growth; assay type: toxicity; settings: read-out: TI; summary of the method: as §3

SMILES	Activity [1]	Activity [2]	MIC [3] [µM]	Activity (Escherichia coli)	MIC [4] [µM]	CC50 [5] [µM]	MIC [6] [µM]	Activity (Staphylococcus aureus)	selectivity ratio [12]	selectivity ratio [13]	selectivity ratio [14]	other results
ONCCc1ccccc1	Active	Active	> 233	Non-Toxic	> 233	> 1000	> 233	Non-Toxic				
COc1ccc(CSc2ccc(N)c3nonc23)cc1	Active	Active	27.8 (≈ 7.99 µg/mL)		13.9 (≈ 3.99 µg/mL)		27.8 (≈ 7.99 µg/mL)					inhibition [7]: Active; inhibition [8]: Active; inhibition [9]: Active; inhibition [10]: Active; Stability [11]: Stable
Cc1ncc([N+](=O)[O-])n1CCO [METRONIDAZOLE]	Active	Active	187 (≈ 32 µg/mL)	Non-Toxic	2.9 (≈ 0.496 µg/mL)	> 1000	12 (≈ 2.05 µg/mL)	Non-Toxic	> 5.3	> 83	> 345	
COc1ccc(C[S+]([O-])c2ccc([N+](=O)[O-])c3nonc23)cc1 (configuration not stated)	Active	Active	6 (≈ 2 µg/mL)	Non-Toxic	12 (≈ 4 µg/mL)	179	6 (≈ 2 µg/mL)	Non-Toxic	30	30	15	
NCCc1ccccc1 [PHENETHYLAMINE]	Active	Active	66 (≈ 8 µg/mL)	Non-Toxic	132 (≈ 16 µg/mL)	> 1000	66 (≈ 8 µg/mL)	Non-Toxic	> 15	> 15	> 7.6	Activity [15]: Non-Toxic; Activity [16]: Non-Toxic; Activity [17]: Non-Toxic
Cc1ncc(N)n1CCO	Active	Active	227 (≈ 32 µg/mL)	Non-Toxic	> 453	> 1000	453 (≈ 64 µg/mL)	Non-Toxic	> 4.4	> 2.2		
O=[N+]([O-])C1=Cc2cc(Cl)cc(Cl)c2OC1c1ccc(F)cc1 (configuration not stated)	Active	Active	0.37 (≈ 0.126 µg/mL)		0.37 (≈ 0.126 µg/mL)		0.37 (≈ 0.126 µg/mL)					
COc1ccc(CS(=O)(=O)c2ccc(N)c3nonc23)cc1	Active	Active	100 (≈ 31.9 µg/mL)	Non-Toxic	100 (≈ 31.9 µg/mL)	> 1000	100 (≈ 31.9 µg/mL)	Non-Toxic	> 10	> 10	> 10	selectivity ratio [18]: 20; selectivity ratio [19]: 10; selectivity ratio [20]: 10; selectivity ratio [21]: 10; selectivity ratio [22]: 10; selectivity ratio [23]: 20
COc1ccc(C2(C)SCc3cc(C)c(C)cc3CS2)cc1	Active	Active	3 (≈ 0.992 µg/mL)		6.1 (≈ 2.02 µg/mL)		3 (≈ 0.992 µg/mL)					Stability [11]: Stable
O/N=C/Cc1cc(C(F)(F)F)cc(C(F)(F)F)c1	Active	Active	59 (≈ 16 µg/mL)	Non-Toxic	236 (≈ 64 µg/mL)	> 500	118 (≈ 32 µg/mL)	Non-Toxic	> 8.5	> 4.2	> 2.1	selectivity ratio [18]: 34; selectivity ratio [19]: 4.2; selectivity ratio [20]: 4.2; selectivity ratio [21]: 4.2; selectivity ratio [22]: 4.2; selectivity ratio [23]: 4.2
O=[N+]([O-])CCc1ccccc1	Active	Active	212 (≈ 32 µg/mL)	Non-Toxic	212 (≈ 32 µg/mL)	> 1000	106 (≈ 16 µg/mL)	Non-Toxic	> 4.7	> 9.4	> 4.7	selectivity ratio [18]: 605; selectivity ratio [19]: 4.7; selectivity ratio [20]: 4.7; selectivity ratio [21]: 4.7; selectivity ratio [22]: 4.7; selectivity ratio [23]: 4.7
COc1ccc(CSc2ccc([N+](=O)[O-])c3nonc23)cc1	Active	Active	1.6 (≈ 0.508 µg/mL)		0.78 (≈ 0.248 µg/mL)		6.3 (≈ 2 µg/mL)					Stability [11]: Stable
